Our source for the Activity and IC50 values is ChEMBL document CHEMBL3425495, “Perturbation of the c-Myc-Max protein-protein interaction via synthetic α-helix mimetics” (J Med Chem, 2015).

Assay [1] has as its target T1, c-Myc/Max (Homo sapiens, UniProt P01106+P61244). The experiment in a line: Disruption of human recombinant c-Myc-Max(S)/DNA (unknown origin) binding assessed as complex level at 100 uM by electrophoretic mobility shift assay relative to control. Format: protein-complex assay. An outline of the steps: (§1)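 Recombinant c-Myc 353–437 bHLH-ZIP with full-length Max(S), or Max(L) alone, from E. coli (His₆ removed by TEV), each 30 nM, with 30 nM HEX-labelled double-stranded oligonucleotide bearing a c-Myc site; buffer 1× PBS pH 7.3, 1 mM EDTA, 0.1% NP40, 5% glycerol, 1 mM DTT, 400 µg/mL BSA; complex level relative to DMSO control; three independent EMSAs.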

Assay [2] concerns the target T1, c-Myc/Max. In words: Disruption of human recombinant c-Myc-Max/DNA (unknown origin) binding assessed as complex level by electrophoretic mobility shift assay relative to control. Format: protein-complex assay. The gist of the method:
as §1
(A gel shift assay detects complexes by their altered migration in electrophoresis.)

Assay [3] can be described thus: Antiproliferative activity against c-Myc-overexpressing human HL60 cells after 3 days by MTT assay. The note with it: HL-60, 72 h. Format: functional, cell-based. The gist of the method:
(§2)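 Cells at >90% viability seeded at 2×10³ cells/well in fresh growth medium with 10-point serial dilutions of compound; 3-day incubation; viability by MTT, relative to untreated cells; each point in at least triplicate; IC50 from dose–response. HO15.19-wt-Myc are myc−/− rat fibroblasts with c-Myc restored by stable retroviral transduction.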
(In general: Tetrazolium dyes change colour on reduction, which living cells bring about.)

The subject of a further assay is Daudi. The experiment in a line: Antiproliferative activity against c-Myc-overexpressing human Daudi cells after 3 days by MTT assay. Format: functional, cell-based. Conditions: 72 h. The gist of the method:
as §2

Assay [4] in a line: Cell cycle arrest in human HL60 cells assessed as accumulation at G0/G1 phase at 20 uM after 24 hrs by propidium iodide staining-based flow cytometric analysis (reference value: 39%). In kind it is functional. The note with it: HL-60. (In general: In flow cytometry, cells or beads pass a laser one at a time.)
Assay [5] can be described thus: Cell cycle arrest in human HL60 cells assessed as accumulation at S phase at 20 uM after 24 hrs by propidium iodide staining-based flow cytometric analysis (reference value: 49%). In kind it is functional. Conditions: HL-60.
Assay [6] is described as follows: Cell cycle arrest in human HL60 cells assessed as accumulation at G2/M phase at 20 uM after 24 hrs by propidium iodide staining-based flow cytometric analysis (reference value: 11.2%). In kind it is functional. Conditions: HL-60.
Assay [7] can be described thus: Cell cycle arrest in human HL60 cells assessed as accumulation at G0/G1 phase at 40 uM after 24 hrs by propidium iodide staining-based flow cytometric analysis (reference value: 39%). Format: functional. The note with it: HL-60.
Assay [8] is described as follows: Cell cycle arrest in human HL60 cells assessed as accumulation at S phase at 40 uM after 24 hrs by propidium iodide staining-based flow cytometric analysis (reference value: 49%). Format: functional. Conditions: HL-60.
A short description of assay [9]: Cell cycle arrest in human HL60 cells assessed as accumulation at G2/M phase at 40 uM after 24 hrs by propidium iodide staining-based flow cytometric analysis (reference value: 11.2%). In kind it is functional. Conditions: HL-60.
The target in assay [10] is T1, c-Myc/Max. In words: Induction of dissociation of […]-Max in human HL60 cells at 40 to 72 uM after 6 hrs by Co-immunoprecipitation (Co-IP) assay. Conditions: HL-60. In kind it is cell-based. An outline of the steps: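 About 5×10⁶ HL60 cells exposed 6 h to compound or DMSO; lysed in IP buffer; 300 µg cleared lysate immunoprecipitated overnight at 4 °C with anti-Max (1:200) and protein G-Sepharose; 10% SDS-PAGE, immunoblot with anti-c-Myc 9E10 (1:1000); input lysate kept for comparison.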

Molecules are shown by their SMILES. Activity calls are given as the source filed them. The calls are words filed in the database; no cut-off is given here.

T1 sequence (P01106 whole entry): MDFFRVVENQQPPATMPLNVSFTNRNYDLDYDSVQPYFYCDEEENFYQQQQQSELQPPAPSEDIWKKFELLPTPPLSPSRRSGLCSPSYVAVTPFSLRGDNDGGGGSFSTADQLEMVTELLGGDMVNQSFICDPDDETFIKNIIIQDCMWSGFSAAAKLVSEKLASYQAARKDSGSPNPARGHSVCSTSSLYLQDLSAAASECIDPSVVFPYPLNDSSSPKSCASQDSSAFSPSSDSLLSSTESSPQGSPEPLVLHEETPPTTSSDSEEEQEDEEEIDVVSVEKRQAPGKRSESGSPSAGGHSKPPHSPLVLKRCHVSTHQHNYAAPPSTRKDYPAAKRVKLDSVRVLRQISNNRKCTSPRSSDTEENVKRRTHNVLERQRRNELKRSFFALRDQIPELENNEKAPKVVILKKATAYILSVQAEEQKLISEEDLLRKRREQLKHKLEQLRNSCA
T1 sequence (P61244 whole entry): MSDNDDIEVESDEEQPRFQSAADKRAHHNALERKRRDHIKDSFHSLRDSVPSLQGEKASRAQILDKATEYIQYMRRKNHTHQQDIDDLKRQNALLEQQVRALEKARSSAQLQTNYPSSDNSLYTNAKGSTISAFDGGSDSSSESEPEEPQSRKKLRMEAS

For the molecule `COC(=O)c1ccc(NC(=O)c2ccc([N+](=O)[O-])c(OC3Cc4ccccc4C3)c2)c(OCc2ccccc2)c1`, at c-Myc/Max [1], the Activity came to 78%.
For `COC(=O)c1ccc(NC(=O)c2ccc([N+](=O)[O-])c(OCc3ccccc3)c2)c(OCC(C)C)c1`, on c-Myc/Max [1], the Activity came out at 75%.
Same read-out and setting: for `CC(C)COc1nc(C(=O)Nc2ccc(C(=O)O)nc2OCC(C)C)ccc1N` the value was 79%; for `CC(C)COc1cc(C(=O)Nc2ccc(C(=O)O)cc2OCc2cccnc2)ccc1[N+](=O)[O-]`, 75%; for `CC(C)COc1cc(C(=O)Nc2ccc(C(=O)O)cc2OCC(C)C)ccc1NC(=O)COCC(=O)O`, 89%.
Take `COC(=O)c1ccc(NC(=O)c2ccc([N+](=O)[O-])c(OC3Cc4ccccc4C3)c2)c(OC2Cc3ccccc3C2)c1`: on c-Myc/Max [1], the Activity worked out at 100%.
The same measure, in the same setting: then `CC(C)COc1cc(NC(=O)c2ccc([N+](=O)[O-])cc2OCC(C)C)ccc1C(=O)O`, with 96%; and `CC(C)COc1cc(C(=O)O)ccc1NC(=O)c1ccc([N+](=O)[O-])cc1`, with 90%; and `COC(=O)c1ccc(NC(=O)c2ccc([N+](=O)[O-])c(OC(C)C)c2)c(OCC(C)C)c1`, with 70%.
For the molecule `CC(C)COc1cc(C(=O)O)ccc1NC(=O)c1ccc([N+](=O)[O-])c(OCC(C)C)n1`, the Activity at c-Myc/Max [1] came to 0%. The results for the IC50 (at c-Myc/Max [2]; in assay [3]; in the assay on Daudi) were 43.8 µM, 21.5 µM and 11.2 µM, respectively.
In the case of `COC(=O)c1ccc(NC(=O)c2ccc([N+](=O)[O-])c(OC3Cc4ccccc4C3)c2)c(OCC(C)C)c1`, the Activity on c-Myc/Max [1] was 90%.
Turning to `CC(C)COc1cc(C(=O)N(CC(=O)O)CC(=O)O)ccc1NC(=O)c1ccc([N+](=O)[O-])c(OCC(C)C)c1`, the Activity on c-Myc/Max [1] is 99%.
With `CC(C)COc1cc(C(=O)O)ccc1NC(=O)c1ccc([N+](=O)[O-])c(OCC(C)C)c1`, the Activity at c-Myc/Max [1] came to 0%. Further, the IC50 (as a rule, the concentration that gives 50% inhibition) on c-Myc/Max [2] came to 20.2 µM; in assay [3] it was 39.9 µM; in the assay on Daudi, 22.9 µM.
For the molecule `COC(=O)c1ccc(NC(=O)c2ccc([N+](=O)[O-])c(OC(C)C)c2)c(OC2Cc3ccccc3C2)c1`, the Activity at c-Myc/Max [1] was 109%.
Same read-out and setting: for `CC(C)COc1cc(C(=O)O)ccc1NC(=O)c1ccc([N+](=O)[O-])c(OC2Cc3ccccc3C2)c1` the value was 65%.
The same measure, in the same setting: then `O=C(O)c1ccc(NC(=O)c2ccc([N+](=O)[O-])cc2)cc1`, with 87%.
Still for that read-out and setting: then `COC(=O)c1ccc(NC(=O)c2ccc([N+](=O)[O-])c(OC(C)C)c2)c(OCc2ccccc2)c1`, with 73%.
Consider `CC(C)COc1cc(C(=O)O)ccc1NC(=O)c1ccc(N)c(OC2Cc3ccccc3C2)c1`, for which the Activity at c-Myc/Max [1] was determined as 87%.
`CC(C)COc1cc(C(=O)Nc2ccc(C(=O)O)cc2OCc2ccncc2)ccc1[N+](=O)[O-]`: the Activity on c-Myc/Max [1] came out at 87%.
Same read-out and setting: for `CC(C)COc1cc(C(=O)Nc2ccc(C(=O)O)cc2OCC(C)C)ccc1NC(=O)C(=O)O` the value was 99%; for `COC(=O)c1ccc(NC(=O)c2ccc([N+](=O)[O-])c(OCc3cccc4ccccc34)c2)c(OCc2ccccc2)c1`, 88%; for `CC(C)COc1cc(C(=O)Nc2ccc(C(=O)O)cc2OCC(C)C)ccc1N`, 105%.
Still for that read-out and setting: for `CC(C)COc1cc(C(=O)NCC(=O)O)ccc1NC(=O)c1ccc([N+](=O)[O-])c(OCC(C)C)c1` the value was 107%; for `COC(=O)c1ccc(NC(=O)c2ccc([N+](=O)[O-])c(OCc3ccccc3)c2)c(OCc2ccccc2)c1`, 85%.
Same read-out and setting: then `COC(=O)c1ccc(NC(=O)c2ccc([N+](=O)[O-])c(OCC(C)C)c2)c(OCC(C)C)c1`, with 112%; and `CC(C)COc1cccc(C(=O)Nc2ccc(C(=O)O)cc2OCC(C)C)c1`, with 97%.
As to `CC(C)COc1cc(C(=O)Nc2ccc(C(=O)O)cc2OCc2ccccn2)ccc1[N+](=O)[O-]`, on c-Myc/Max [1], the Activity was found to be 116%.
On the same count and under the same terms, then `CC(C)COc1cc(NC(=O)c2ccc([N+](=O)[O-])c(OCC(C)C)c2)ccc1C(=O)O`, with 80%; and `CC(C)COc1cc(C(=O)Nc2ccc(C(=O)O)cc2OCc2ccccc2)ccc1[N+](=O)[O-]`, with 104%.
With `CCOC(=O)C(=O)Nc1ccc(C(=O)Nc2ccc(C(=O)O)cc2OCC(C)C)cc1OCC(C)C`, the Activity at c-Myc/Max [1] is 0%. Moreover, the IC50 on c-Myc/Max [2] is 5.6 µM; in assay [3], more than 50 µM; in the assay with Daudi it was more than 50 µM.
`COC(=O)c1ccc(NC(=O)c2ccc([N+](=O)[O-])c(OCc3cccc4ccccc34)c2)c(OC2Cc3ccccc3C2)c1`: the Activity on c-Myc/Max [1] worked out at 117%.
As to `CC(C)COc1cc(C(=O)O)ccc1NC(=O)c1ccc([N+](=O)[O-])c(OCc2ccccc2)c1`, the IC50 at c-Myc/Max [2] turned out to be 43 µM; in the assay on Daudi, 25.6 µM.
Take `CC(C)COc1nc(C(=O)O)ccc1NC(=O)c1ccc([N+](=O)[O-])c(OCC(C)C)n1`: the Activity at c-Myc/Max [1] is 0%. The figures for the IC50 (on c-Myc/Max [2]; in assay [3]; in the assay on Daudi) were 23.8 µM, 30.3 µM and 11.1 µM, respectively.
For the molecule `COC(=O)c1ccc(NC(=O)c2ccc([N+](=O)[O-])c(OCc3ccccc3)c2)c(OC2Cc3ccccc3C2)c1`, the Activity on c-Myc/Max [1] was 112%.
As for `CC(C)Oc1cc(C(=O)O)ccc1NC(=O)c1ccc([N+](=O)[O-])c(OC(C)C)c1`, at c-Myc/Max [1], the Activity came to 47%.
As for `CC(C)COc1cc(C(=O)Nc2ccc(C(=O)O)cc2)ccc1[N+](=O)[O-]`, the Activity at c-Myc/Max [1] worked out at 81%.
`CCc1ccc(/C=C2\SC(=S)NC2=O)cc1`: the Activity is 48% in assay [4]; 42% in assay [5]; 10% in [6]; 59.3% in assay [7]; 35% in [8]; 5.6% in assay [9]. Further, the result on c-Myc/Max [10] was inactive.
Turning to `CC(C)COc1cc(C(=O)O)ccc1NC(=O)c1ccc([N+](=O)[O-])c(OCc2ccccn2)c1`, the Activity on c-Myc/Max [1] was found to be 100%.
The same measure, in the same setting: for `CC(C)COc1cc(C(=O)O)ccc1NC(=O)c1ccc([N+](=O)[O-])cc1OCC(C)C` the value was 120%; for `COc1cc(C(=O)O)ccc1NC(=O)c1ccc([N+](=O)[O-])c(OC)c1`, 94%; for `COC(=O)c1ccc(NC(=O)c2ccc([N+](=O)[O-])c(OCc3cccc4ccccc34)c2)c(OCC(C)C)c1`, 109%.
